Hits are enriched below; roughly 3.8% of the tested compounds scored in any of these assays.
hERG rescue – compounds protecting human hERG from proarrhythmic drug block. 310,000 tested, 0.51% active. Q12809. CHO-hERG, FluxOR thallium flux, dofetilide IC70 present. AID 1511. activation (rescue from dofetilide block), less the hit threshold, % at 10 µM;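 active means activation above the mean of controls blocked by dofetilide plus 5 SD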;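 further: thallium influx through hERG after potassium depolarization seen as dye fluorescence rise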
KCNK9 inh – inhibitors of human KCNK9 two-pore domain potassium channel; Q9NPC2; B-score at 10 µM; 310,000 tested, 1.2% active; HEK293 KCNK9, FluxOR thallium flux fluorescence; hits give low values; AID 488922;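 active means ratio B-score over 3 SD below the library mean, with starting fluorescence within 5 SD of its mean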;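 further: negative B-score means less thallium flux so channel inhibition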
Target sequence (Q9NPC2 whole entry, looked up, the tested form may be a part): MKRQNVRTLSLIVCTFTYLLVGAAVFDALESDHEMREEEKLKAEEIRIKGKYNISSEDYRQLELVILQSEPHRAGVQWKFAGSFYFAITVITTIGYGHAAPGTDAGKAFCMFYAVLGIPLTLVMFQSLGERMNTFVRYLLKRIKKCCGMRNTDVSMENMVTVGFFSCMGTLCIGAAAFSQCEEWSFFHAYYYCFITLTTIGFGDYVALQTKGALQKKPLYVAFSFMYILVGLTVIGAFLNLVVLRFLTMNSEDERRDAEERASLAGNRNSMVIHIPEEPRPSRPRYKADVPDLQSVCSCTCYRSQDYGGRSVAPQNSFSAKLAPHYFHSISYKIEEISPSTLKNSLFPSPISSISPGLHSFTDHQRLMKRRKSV
KCNK3 inh – human KCNK3 channel inhibition, primary screen; O14649; CHO-KCNK3 thallium flux, FluxOR fluorescence; hits give low values; B-score at 10 µM; 340,000 tested, 0.84% active;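 active means B-score under library mean minus 4 SD, starting fluorescence ratio at most library mean plus 5 SD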;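 further: more negative B-score means stronger inhibition of thallium flux through KCNK3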
Target sequence (O14649 whole entry, looked up): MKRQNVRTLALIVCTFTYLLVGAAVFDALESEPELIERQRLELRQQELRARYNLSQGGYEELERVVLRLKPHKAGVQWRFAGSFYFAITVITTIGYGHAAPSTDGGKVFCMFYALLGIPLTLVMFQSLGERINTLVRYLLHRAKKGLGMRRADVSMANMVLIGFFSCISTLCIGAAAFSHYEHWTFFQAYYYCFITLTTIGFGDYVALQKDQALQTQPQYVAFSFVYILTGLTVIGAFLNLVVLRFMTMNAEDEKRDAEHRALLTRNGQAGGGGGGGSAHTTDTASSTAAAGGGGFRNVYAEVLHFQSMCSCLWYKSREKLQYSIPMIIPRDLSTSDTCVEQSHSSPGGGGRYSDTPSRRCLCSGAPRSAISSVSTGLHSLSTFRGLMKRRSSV
Kir21 block – Kir2.1 (mouse) channel inhibition; HEK293-Kir2.1, FluxOR thallium flux fluorescence; hits give low values; B-score at 10 µM; 310,000 tested, 0.85% active; AID 1672;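 active means fluorescence ratio B-score at or below minus 3 SD of library scores, with starting-brightness B-score within 2 SD, cut at about -4.2 in these data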;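 further: channel flux triggered by added potassium and thallium sulfate stimulus; B-score of peak minus minimum fluorescence over baseline after thallium stimulus; more negative B-score means stronger Kir2.1 block with less thallium influx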
KCNQ1 block – blocks the human KCNQ1 potassium channel | B-score at 10 µM | CHO-K1 KCNQ1, FluxOR thallium flux fluorescence; hits give high values | 310,000 tested, 1.3% active | P51787;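 active means compounds whose thallium flux B-score, printed positive for inhibition, exceeds three library SD while starting fluorescence stays within three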;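 further: channel opened by potassium depolarization with thallium stimulus after 20 min compound exposure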
KCNQ1 act – potentiates or activates the human KCNQ1 potassium channel. 310,000 tested, 0.35% active. P51787. B-score at 10 µM. CHO-K1 KCNQ1, thallium flux FluxOR fluorescence; hits give high values;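 active means fluorescence ratio B-score, a plate-corrected score, at least three library SD, with initial intensity B-score within 5 SD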
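assay system = CHO-K1 cells stably expressing KCNQ1 | medium = assay buffer, equal DMSO in all wells | timing = 37 °C overnight plating, 90-min dark dye load, 20-min compound pretreatment | measured by = kinetic FluxOR thallium fluorescence, 10-s 1-Hz baseline, 110-s post-stimulus read | measure = fluorescence change relative to baseline, converted to B score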
Large screens that a line does not name were inactive; ! = a repeat was not active.

COc1ccc(OCC(=O)NNC(=O)C(=O)Nc2cc(OC)ccc2OC)cc1	hERG rescue 15
N#CC1(NC(=O)COc2ccccc2[N+](=O)[O-])CCCCC1	none
CC1CCN(C(C(=O)Nc2ccc(C(C)C)cc2)c2ccc3c(c2)OCO3)CC1 (stereo not drawn)	KCNK9 inh -8.09
COc1ccc(C[C@H]2CN3C(=NC[C@@H]3Cc3ccc(O)cc3)N2C[C@H](C)NC(=O)c2ccc(C)c(Br)c2)cc1	Kir21 block -7.3
O=P(O)(C(O)c1ccccc1)C(O)c1ccccc1 (stereo not drawn)	none
CCSC1(SCC)N=C(N)C2(C#N)C(c3ccc(F)cc3)C12C#N (stereo not drawn)	Kir21 block -4.69
CCN(CC)C(=O)c1[nH]cnc1C(=O)NCc1ccccc1	none (no result: hERG rescue, KCNK9 inh, Kir21 block, KCNQ1 block, KCNQ1 act)
C=CCOc1ccccc1CN(C(=O)CCl)c1ccc2c(c1)OCO2	Kir21 block -4.2
Cc1cccn2c(=O)c3cc(C#N)c(=NC(=O)c4ccccc4)n(Cc4ccco4)c3nc12	KCNK9 inh -7.3, KCNK3 inh -9.1!
CCCN1C(=O)/C(=C/c2ccc(C)s2)NC1=S	hERG rescue 32, KCNQ1 act 32
Cc1cccc(OC(=O)NCCOC(=O)N(O)c2ccc(Cl)cc2)c1	KCNQ1 block 6
Cc1ccc2nc(-c3ccccc3)c(CN3CCSCC3)n2c1	none
O=C(CN1c2cccc3cccc(c23)S1(=O)=O)Nc1ccccc1	none
O=c1[nH]c(C2CC2)nc2sc3c(c12)CCCC3	none
Cc1ccc2nc3c(cc(C(=O)NCc4ccco4)c(=N)n3C3CCCC3)c(=O)n2c1	KCNQ1 block 8
O=C(NCCc1ccco1)C(=O)NCC1OCCCN1S(=O)(=O)c1cc(F)ccc1F (stereo not drawn)	none
CCCN1C(=O)/C(=C/C=C2\N(CC)c3ccccc3C2(C)C)SC1=S	KCNQ1 block 8
O=C(N/N=C/c1cccc(Br)c1)c1ccc(Cn2cc(Br)cn2)o1	KCNK9 inh -7.5
O=C(Cn1nnc(-c2cccc(C(F)(F)F)c2)n1)N1CCCCCC1	hERG rescue 5.1
Cc1cc(C)cc(NC(=O)Cn2c(-c3ccccc3Cl)nc3ccccc32)c1	none
COc1ccccc1OCC(=O)NCC1CCCN(Cc2cnn(C)c2C)C1 (stereo not drawn)	none
COc1ccccc1-n1c(SCC(=O)N2CCCC2)nnc1-c1ccccc1	none
Cc1cccc(C(=O)CC(=O)c2cc(Cl)ccc2O)c1	hERG rescue 8.8
CCCOC(=S)NC(=O)c1sc2ccccc2c1Cl	hERG rescue 15.2, KCNQ1 act 49
CN(CC(=O)NCCc1ccc(F)cc1)Cc1ccc(Br)cc1	Kir21 block -6.6
CCc1ccc(/C=C/C(=O)c2cc(Br)ccc(=O)c2O)cc1	KCNQ1 act 38
CC(=O)c1c(C)[nH]c(C(=O)NCc2ccco2)c1C	none
Cc1ccc(CN(C)C(=O)c2cc(COc3ccc(F)cc3Cl)on2)o1	none
Cc1nc(-c2ccc(NC(=O)Cc3ccccc3)cc2)cs1	KCNQ1 act 8
COc1ccccc1CN(C)C(=O)COC(=O)c1cc(C)oc1C	none (no result: hERG rescue, KCNK9 inh, Kir21 block, KCNQ1 block, KCNQ1 act)
O=C(CN1C(=O)NC2(CCCC2)C1=O)Nc1cc(S(=O)(=O)N2CCOCC2)ccc1OCC(F)(F)F	none
Cc1ccc(NC(=O)CCSc2nnc(Cc3ccccc3)o2)cc1	none
CCN1CCN(c2nc(-c3cccs3)nc3ccccc23)CC1	none
Cc1[nH]n(-c2ccccc2)c(=O)c1N=Nc1ccc(C(=O)O)cc1	none
Cc1cc(C(=O)Cn2cnc3ccc(Cl)cc3c2=O)c(C)n1C1CC1	none (no result: hERG rescue, KCNK9 inh, Kir21 block, KCNQ1 block, KCNQ1 act)
C/C(=N/Nc1nc(-c2ccccc2F)nc2ccccc12)c1ccccc1O	KCNK9 inh -7.3, KCNQ1 block 7
O=C(c1ccccc1)c1ccc(OCC(O)CNCc2ccc(Cl)cc2)cc1 (stereo not drawn)	Kir21 block -4.7
CC(NCCCOc1cccc2ccccc12)c1ccccc1 (stereo not drawn)	Kir21 block -10.3
O=C(NCc1ccccc1)C(c1ccncc1)N(C(=O)c1ccccn1)c1ccccc1 (stereo not drawn)	none
O=C(CN1C(=O)NC2NC(=O)NC21)N/N=C/c1ccccc1F (stereo not drawn)	none (no result: KCNK3 inh)
O=C1NN(c2ccccc2)C(=O)/C1=C/c1ccc(-c2ccc(C(=O)O)cc2)o1	none
N#CC1=C(N)C(C#N)(C#N)C(c2ccc[nH]2)C2CCCC=C12 (stereo not drawn)	Kir21 block -4.89
COc1ccccc1CNC(=O)C1(NC(=O)Nc2ccc(C)cc2)CCCCC1	none
COc1cc(CN2CCN(c3ccc(C)cc3)CC2)cc([N+](=O)[O-])c1O	none (no result: KCNK3 inh)
Cc1cc(N/N=C/c2cccc(F)c2)nc(NCc2ccccc2)n1	KCNQ1 block 8
COc1ccc(NC(=O)CSCC(=O)Nc2cc(Cl)ccc2N2CCOCC2)cc1	none
C=CCc1cc(C=Nc2ccc(N3CCOCC3)cc2)cc(OCC)c1O	none (no result: hERG rescue, KCNK9 inh, Kir21 block, KCNQ1 block, KCNQ1 act)
O=C(COC(=O)/C=C/c1ccc([N+](=O)[O-])cc1)NCc1ccco1	none
O=C(Nc1cccc(-c2nnc(-c3ccccc3)o2)c1)c1ccco1	none
CNC(=S)NNC(=O)c1cc(-c2cccnc2)nc2ccccc12	none
c1ccc(-c2nnnn2-c2ccccn2)cc1	none (no result: hERG rescue, KCNK9 inh, Kir21 block, KCNQ1 block, KCNQ1 act)
Cc1ccc(NC(=S)NCc2ccc3c(c2)OCO3)cc1	none
COCCCn1c(=S)[nH]c2sc3c(c2c1=O)CCCS3	hERG rescue 18.6
O=c1c2ccccc2[nH]c(=S)n1CCC1=CCCCC1	hERG rescue 11, KCNQ1 act 26
CCOC(=O)c1c(NC(=O)CSc2nnc(-c3ccccc3)o2)sc(C(C)=O)c1C	none
C=CCc1c(C)nc(-c2ccccc2)nc1N/N=C/c1ccccc1	KCNQ1 block 6
COc1cc(NC(=O)c2cc3ccccc3cc2O)c(OC)cc1Cl	none
O=C(Cc1ccccc1)c1c[nH]c(C(=O)NCCCN2CCOCC2)c1	none
C/C=C/c1ccc(OCCN2CCc3ccccc3C2)c(OC)c1	Kir21 block -11
CC(=O)O[C@H]1C[C@@]2(C)[C@@H](C[C@@H](O)[C@H]3[C@@]4(C)CC[C@@H](O)[C@@H](C)[C@@H]4CC[C@@]32C)/C1=C(\CCC=C(C)C)C(=O)O	none
CC12CCC(C(=O)OC3CCCCC3)(OC1=O)C2(C)C (stereo not drawn)	hERG rescue 5.8
CCCCNC(=O)c1onc(CSc2ccc(Cl)cc2)c1C(=O)NCCCC	none
Cc1nn(CC(=O)Nc2cccnc2)c(C)c1[N+](=O)[O-]	none

Source: PubChem
